# According to ChEMBL document CHEMBL3407460, “Synthesis of novel thiazole-based 8,9-dihydro-7H-pyrimido[4,5-b][1,4]diazepines as potential antitumor and antifungal agents” (2015):
# Assays:
# Assay type in all cases: functional
# [1] = Antitumor activity against human HCC2998 cells after 48 hrs by Sulforhodamine B assay; settings: HCC 2998, 48 h; for CC50: read-out: LC50 (the source's name)
# Method in brief: (§1)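 NCI 60-cell-line screen. Secondary five-dose test at 100, 10, 1.0, 0.1 and 0.01 µM with continuous drug exposure for 48 h. Cell growth was estimated by sulforhodamine B protein staining. […] LC50 was also reported.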
# [2] = Antitumor activity against human HOP92 cells after 48 hrs by Sulforhodamine B assay; settings: HOP-92, 48 h; for CC50: read-out: LC50 (the source's name); method in brief: as §1
# [3] = Antitumor activity against human UACC62 cells after 48 hrs by Sulforhodamine B assay; settings: UACC-62, 48 h; method in brief: as §1
# SR = experiment: Antitumor activity against human SR cells after 48 hrs by Sulforhodamine B assay; settings: for CC50: read-out: LC50 (the source's name); method in brief: as §1
# [4] = Antitumor activity against human OVCAR5 cells after 48 hrs by Sulforhodamine B assay; settings: OVCAR-5, 48 h; method in brief: as §1
# [5] = Antitumor activity against human SKOV3 cells after 48 hrs by Sulforhodamine B assay; settings: SK-OV-3, 48 h; for CC50: read-out: LC50 (the source's name); method in brief: as §1
# HL-60(TB) = experiment: Antitumor activity against human HL-60(TB) cells after 48 hrs by Sulforhodamine B assay; settings: HL-60, 48 h; for CC50: read-out: LC50 (the source's name); method in brief: as §1
# SK-MEL-5 = experiment: Antitumor activity against human SK-MEL-5 cells after 48 hrs by Sulforhodamine B assay; settings: SK-MEL-5, 48 h; for CC50: read-out: LC50 (the source's name); method in brief: as §1
Compound,GI50 [1],CC50 [1],GI50 [2],CC50 [2],GI50 [3],LC50 [3],GI50 (SR),CC50 (SR),GI50 [4],LC50 [4],GI50 [5],CC50 [5],GI50 (HL-60(TB)),CC50 (HL-60(TB)),GI50 (SK-MEL-5),CC50 (SK-MEL-5)
Cc1ccc(C2=Nc3c(N)ncnc3NC(c3sc(Cl)nc3Cl)C2)cc1 (configuration not stated),10.3 µM,46.8 µM,3.72 µM,45.4 µM,3.05 µM,37.2 µM,2.25 µM,76.7 µM,10.2 µM,46.8 µM,3.6 µM,43 µM,2.04 µM,> 100 µM,3.69 µM,37.3 µM
Nc1ncnc2c1N=C(c1ccc3c(c1)OCO3)CC(c1sc(Cl)nc1Cl)N2 (configuration not stated),6.11 µM,48.8 µM,4.25 µM,77.5 µM,2.17 µM,63.9 µM,1.9 µM,> 100 µM,6.03 µM,> 100 µM,2.78 µM,> 100 µM,36.1 µM,> 100 µM,3.43 µM,40.8 µM
